Assay outcomes: PubChem BioAssay, several laboratories
CYP2C19 activ = activators of human cytochrome P450 2C19; P33261; recombinant CYP2C19, luciferin-H EGE luminescence; active compounds read high; 0 = fully inhibited enzyme, 1 = untreated enzyme; activation factor at 5 µM; 96,000 tested, under 10 active; AID 1025;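 active = activation factor of at least 2 at 5 µM in the primary screen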
Rev-RRE block = disrupts HIV-1 Rev binding to RRE RNA; 97,000 tested, 0.79% active; inhibition, % at 8 µM; AID 704; Rev peptide-RRE RNA binding, FRET;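 active = inhibition above the screen-wide mean plus 3 SD, cut at about 35% in these data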
Target sequence (P05866 whole entry, looked up): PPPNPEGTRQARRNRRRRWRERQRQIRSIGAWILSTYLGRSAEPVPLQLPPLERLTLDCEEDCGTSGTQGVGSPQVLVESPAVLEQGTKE
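Test system – labelled RRE RNA duplex and labelled Rev peptide · Signal – fluorescein-to-Cy5 FRET, 480 nm excitation · Evaluation – % inhibition of FRET ratio versus controls · Benchmarks – DMSO low control, neomycin B high control · Incubation – 5 min RNA-compound premix plus 15 min binding step, 25 °C · Medium – HEPES pH 7.5 salt buffer with EDTA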
CYP2C9 act = increases human cytochrome P450 2C9 activity; AID 1024; P11712; recombinant CYP2C9, luciferin-H conversion, luminescence; active compounds read high; factor 1 = untreated enzyme, 0 = blocked; activation factor at 5 µM; 96,000 tested, 1.4% active;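 active = activation factor of 2 or more for CYP2C9 at a 5 µM dose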
CYP2C9 inh = human CYP2C9 inhibition; inhibition, % at 5 µM; 96,000 tested, 20% active; P11712; CYP2C9 Supersomes, luciferin-H conversion, luminescence; AID 777;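 active = blocking of liver enzyme CYP2C9 beyond about 50% at 5 µM, limit read from the data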
CYP2C19 inhib = human CYP2C19 inhibition | 96,000 tested, 21% active | CYP2C19 Supersomes, luciferin-H EGE luminescence, 30 min | AID 778 | P33261 | inhibition, % at 5 µM;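 active = CYP2C19 inhibition above a set limit at 5 µM in the primary screen, cut at about 50% in these data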
Cav32 inh = inhibitors of human Cav3.2 T-type calcium channel | Cav3.2-expressing cells, Fluo-4 calcium fluorescence FDSS; active compounds read low | 100,000 tested, 4% active | O95180 | B-score at 10 µM;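 active = single-dose well whose peak fluorescence ratio is a statistical outlier from its plate by either plate-standardised score or position-corrected B-score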
Each line names hits and unclear results; the compound was inactive in the other large screens; [ ] = dose if it differs, or a comment. Sampled rows, rich in hits. Any-hit rate of the full collection: about 27%.

CN1CCN(C2CCCCCC2)CC1	none (no result: CYP2C19 activ, CYP2C9 act, CYP2C9 inh, CYP2C19 inhib)
COc1ccc(OC)c(C2=Nn3c(nnc3C3CCCCC3)SC2)c1	CYP2C9 inh 78, CYP2C19 inhib 94
CCCCc1nnc(SCCSc2nnc(CCCC)n2N)n1N	none
O=C(CCn1[nH]c(=O)c2ccccc2c1=O)NCCO	none
COc1ccc2nc(Nc3nc(C)c(CCC(C)C)c(=O)[nH]3)nc(C)c2c1	CYP2C9 inh 57.5, CYP2C19 inhib 60.1, Cav32 inh -5.36
Cc1ccc(C(=O)COC(=O)c2cc(Cl)nc3ccccc23)cc1	CYP2C19 inhib 65
Clc1ccc(-c2cc(COc3ccc4ccccc4c3)no2)cc1	none (no result: Cav32 inh)
CCOc1ccc(OCCSc2nnnn2C2CCCCC2)cc1	CYP2C9 inh 88, CYP2C19 inhib 57 (no result: Cav32 inh)
COc1cc(Br)cc2cc(C(=O)N3CCN(c4ccccn4)CC3)c(=O)oc12	CYP2C9 inh 57, CYP2C19 inhib 74
CCCN(CCO)Cc1ccc(Cl)c(Cl)c1	none
CC(=O)c1ccc(NC(=O)Oc2ccccc2)cc1	CYP2C19 inhib 54.1
CCc1cc2cc(C)ccc2nc1SCC(=O)N1CCN(C(=O)c2ccco2)CC1	CYP2C9 inh 70 (no result: Cav32 inh)
CCC(Oc1ccccc1)C(=O)Nc1ccccc1OC (stereo unspecified)	none
Cc1cc(NC(=O)c2cccc(S(=O)(=O)N3CCOCC3)c2)c2ccccc2n1	none (no result: Rev-RRE block)
Cn1c(=O)c2c(nc(NCc3ccc4c(c3)OCO4)n2Cc2ccc(F)cc2)n(C)c1=O	Cav32 inh -4.3
CCOC(=O)CSc1nnc(CSc2nc(C)cc(C)n2)n1Cc1ccco1	none
CCOC(=O)c1ccc(-n2c(=S)sc3c(=O)[nH]c(C)nc32)cc1	none
COc1ccc(CCNC(=O)COc2nsnc2N2CCOCC2)cc1OC	none
COc1ccc(COc2cc(-c3cccc(OC)c3)nc3ccc(NC(=O)c4cccnc4)cc23)cc1	none (no result: CYP2C19 activ, Rev-RRE block, CYP2C9 act, CYP2C9 inh, CYP2C19 inhib)
CCN(CC)S(=O)(=O)c1ccc2oc(SCC3CN=C(c4ccc(OC)cc4)S3)nc2c1 (stereo unspecified)	CYP2C9 inh 78.8
COc1ccc(/C=C/C(=O)NCC(=O)N/N=C/c2cc(Br)ccc2OCc2ccccc2)cc1	CYP2C9 inh 77
O=C(COC(=O)c1ccc(S(=O)(=O)N2CCCC2)cc1)NCc1ccccc1	CYP2C9 inh 56
COCCNC(=O)c1c(N)n(-c2cccc(C)c2)c2nc3ccccc3nc12	Cav32 inh -6.1
c1ccc2c(c1)sc1nnnn12	none (no result: Cav32 inh)
O=C(Cn1[nH]c(=O)c2ccccc2c1=O)OCC(=O)N(Cc1ccccc1)Cc1ccccc1	Cav32 inh -4.42
Cc1ccc(N(Cc2ccco2)C(=O)c2cccc(S(=O)(=O)N(C)C)c2)cc1	Cav32 inh -4.25
O=C(NCc1cccs1)c1cccc(Nc2nc3ccc(Br)cc3[nH]2)c1	CYP2C9 inh 83
Cc1onc(-c2ccccc2)c1C(=O)Nc1nnc(-c2ccncc2)s1	CYP2C9 inh 99.4, CYP2C19 inhib 61.4
O=C(COc1ccc(Cl)cc1Cl)NC(=O)N1CCOCC1	CYP2C19 inhib 52
CCn1c(SCC(=O)Nc2nc3ccc(OC)cc3s2)nc2c1c(=O)n(C)c(=O)n2C	CYP2C9 inh 62 (no result: Rev-RRE block)
Cc1ccc2nc(C(F)OC(F)(F)F)[nH]c2c1 (stereo unspecified)	none
O=C1CC(SCc2nc3ccccc3[nH]2)C(=O)N1c1ccc(Cl)cc1 (stereo unspecified)	Cav32 inh -4.95
CN(C)c1nc(C(N)=O)nc(N2CCOCC2)n1	none
CCOc1ccccc1-n1nnnc1SCC(=O)NC(=O)NCc1ccco1	CYP2C19 inhib 78.8 (no result: Rev-RRE block)
O=C(CN1C(=O)c2ccccc2S1(=O)=O)Nc1ccccc1	none (no result: Cav32 inh)
COc1ccc(C(C)=O)cc1COC(=O)c1ccc(OCc2c(C)noc2C)cc1	CYP2C9 inh 76, CYP2C19 inhib 88
CN(C)c1ccc(NC(=O)COC(=O)CCC(=O)c2ccc(F)cc2)cc1	CYP2C9 inh 81, CYP2C19 inhib 90
C/C(=N\O)C(=O)NCCCNCCCN(C)C	none
CC(Oc1ccccc1)C(=O)Nc1cccc(-c2nc3ccccc3[nH]2)c1 (stereo unspecified)	CYP2C9 inh 98.4, CYP2C19 inhib 79.4, Cav32 inh -4.61
CCC(C)c1ccc(Nc2ncccc2C#N)cc1 (stereo unspecified)	none
O=C(c1cccs1)N(Cc1ccco1)Cc1cc2ccccc2[nH]c1=O	CYP2C9 inh 67, CYP2C19 inhib 75 (no result: Rev-RRE block)
CCOc1ccc(-n2c(Cc3cc(=O)[nH]c(=O)[nH]3)nnc2SCC)cc1	none
CCn1nnnc1SCC(=O)Nc1ccc2c(c1)OCO2	none (no result: CYP2C19 activ, CYP2C9 act, CYP2C9 inh, CYP2C19 inhib)
